ChEMBL document CHEMBL3621139, “NO-Donor Dihydroartemisinin Derivatives as Multitarget Agents for the Treatment of Cerebral Malaria” (J Med Chem, 2015)
Activity calls are given as the source filed them.

What was measured:
[1] = test system: Plasmodium berghei; assay: Antiplasmodial activity against Plasmodium berghei ANKA early trophozoite stage by parasite LDH assay; format: functional, organism-based
[2] = test system: Plasmodium berghei; assay: Antiplasmodial activity against Plasmodium berghei ANKA infected in C57BL/6 mouse assessed as reduction in paresitemia at 1.4 umol, ip qd for 5 days measured after 5 days by giemsa staining based microscpic analysis; format: functional, organism-based
Procedure, shortened: (§1)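 C57BL/6 mice infected with P. berghei ANKA and treated from day 5 of infection at 5–15% parasitemia, before neurological signs. Dosing 1.4 μmol ip once daily for 5 days; parasitemia checked every 24 h. Value given as % of pre-treatment parasitemia (set as 100%), read 24 h after the first dose or 24 h after the fifth.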

[3] = test system: Plasmodium berghei; assay: Antiplasmodial activity against Plasmodium berghei ANKA infected in C57BL/6 mouse assessed as reduction in paresitemia at 1.4 umol, ip qd for 5 days measured after 24 hrs by giemsa staining based microscpic analysis; format: functional; procedure, shortened: as §1
[4] = test system: Aorta; assay: Vasodilatory activity in Wistar rat endothelium-denuded thoracic aorta assessed as reduction in phenylephrine-induced contraction in presence 1 uM sGC inhibitor ODQ; format: functional, tissue-based
Procedure, shortened: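 Denuded aortic strips equilibrated 120 min, with ODQ 1 μM added to the bath 5 min before L-phenylephrine (1 μM) contraction. Cumulative vasodilator concentrations then added. EC50 is the mean ± SEM of at least three experiments, in a separate series.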

[5] = test system: Aorta; assay: Vasodilatory activity in Wistar rat endothelium-denuded thoracic aorta assessed as reduction in phenylephrine-induced contraction; format: functional, tissue-based
Procedure, shortened: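 Endothelium-denuded aortic strips equilibrated 120 min, contracted with L-phenylephrine (1 μM), then given cumulative concentrations of vasodilator. EC50 is the mean ± SEM of at least three experiments.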

[6] = test system: Plasmodium berghei; assay: Antimalarial activity against Plasmodium berghei ANKA infected in C57BL/6 mouse experimental cerebral model with body temperature >32 deg C assessed as mouse survival rate at 25 mg/kg, ip qd for 5 days; format: functional
Procedure, shortened: (§2)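 P. berghei ANKA-infected mice left to develop clinical cerebral signs, then treated once hypothermic (rectal temperature 30–36 °C); parasitemia checked but not a treatment criterion. Read-out is survival, compared by log-rank test; 24 h survival also recorded. […] only the subgroup treated above 32 °C body temperature.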

[7] = test system: Plasmodium berghei; assay: Antimalarial activity against Plasmodium berghei ANKA infected in C57BL/6 mouse experimental cerebral model assessed as mouse survival rate at 25 mg/kg, ip qd for 5 days; format: functional; procedure, shortened: as §2
[8] = test system: Plasmodium berghei; assay: Antimalarial activity against Plasmodium berghei ANKA infected in C57BL/6 mouse experimental cerebral model assessed as mouse survival rate at 25 mg/kg, ip qd for 5 days measured after 24 hrs; format: functional; procedure, shortened: as §2
[9] = test system: Plasmodium berghei; assay: Antimalarial activity against Plasmodium berghei ANKA infected in C57BL/6 mouse experimental cerebral model with body temperature >32 deg C assessed as mouse survival rate at 57 mg/kg, ip qd for 5 days; format: functional; procedure, shortened: as §2
[10] = test system: Plasmodium berghei; assay: Antimalarial activity against Plasmodium berghei ANKA infected in C57BL/6 mouse experimental cerebral model assessed as mouse survival rate at 57 mg/kg, ip qd for 5 days; format: functional; procedure, shortened: as §2
[11] = test system: Plasmodium berghei; assay: Antimalarial activity against Plasmodium berghei ANKA infected in C57BL/6 mouse experimental cerebral model assessed as mouse survival rate at 57 mg/kg, ip qd for 5 days measured after 24 hrs; format: functional; procedure, shortened: as §2

| Compound | IC50 [1] [nM] | Activity [2] | inhibition (INH) [3] [%] | EC50 [4] [nM] | EC50 [5] [nM] | Activity [6] [%] | Activity [7] [%] | Activity [8] [%] | Activity [9] [%] | Activity [10] [%] | Activity [11] [%] | Activity [5] |
| --- | --- | --- | --- | --- | --- | --- | --- | --- | --- | --- | --- | --- |
| C[C@H]1[C@H](OC(=O)CCC(=O)O)O[C@@H]2O[C@@]3(C)CC[C@H]4[C@H](C)CC[C@@H]1[C@@]24OO3 [SODIUM ARESUNATE] | 16 |  |  |  |  |  |  |  |  |  |  |  |
| C[C@H]1[C@@H](OCCN(C)Cc2no[n+]([O-])c2C#N)O[C@@H]2O[C@@]3(C)CC[C@H]4[C@H](C)CC[C@@H]1[C@@]24OO3 | 18 | Active | 85 | 250 | 23 |  |  |  |  |  |  |  |
| CO[C@H]1O[C@@H]2O[C@@]3(C)CC[C@H]4[C@H](C)CC[C@@H]([C@H]1C)[C@@]24OO3 [ARTEMETHER] | 3 |  |  |  |  | 33.3 | 27.5 | 48 |  |  |  |  |
| C[C@H]1[C@@H](OCCN(C)Cc2no[n+]([O-])c2S(=O)(=O)c2ccccc2)O[C@@H]2O[C@@]3(C)CC[C@H]4[C@H](C)CC[C@@H]1[C@@]24OO3 | 14 | Active | 95 | 30000 | 410 |  |  |  |  |  |  |  |
| C[C@H]1[C@@H](OCCN(C)Cc2no[n+]([O-])c2C(N)=O)O[C@@H]2O[C@@]3(C)CC[C@H]4[C@H](C)CC[C@@H]1[C@@]24OO3 | 16 | Active | 95 | 12000 | 1400 |  |  |  | 63.6 | 51.6 | 77 | Dose-dependent effect |
| C[C@H]1[C@@H](OC(=O)CCC(=O)OCO/N=[N+](\[O-])N2CCCC2)O[C@@H]2O[C@@]3(C)CC[C@H]4[C@H](C)CC[C@@H]1[C@@]24OO3 | 15 | Active | 95 | 140 | 3.6 |  |  |  |  |  |  |  |
